Source: ChEMBL document CHEMBL1212734, “In vitro pharmacodynamics of levofloxacin and other aerosolized antibiotics under multiple conditions relevant to chronic pulmonary infection in cystic fibrosis” (2010)
≈ marks a conversion by molar mass, not a printed value.

Columns and labels:
Format in all cases: functional
Burkholderia cepacia = assay: Antibacterial activity against Burkholderia cepacia clinical isolates by broth dilution method
Staphylococcus aureus [1] = assay: Antibacterial activity against methicillin-resistant Staphylococcus aureus by broth dilution method
How it was run: (§1)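 Broth microdilution MIC per CLSI reference method; twofold serial dilutions in cation-adjusted Mueller-Hinton broth. […] Endpoint read by OD600 and confirmed visually.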

Staphylococcus aureus [2] = assay: Antibacterial activity against methicillin-sensitive Staphylococcus aureus by broth dilution method
Pseudomonas aeruginosa [3] = assay: Antibacterial activity against Pseudomonas aeruginosa PA1054 assessed as inhibition of biofilm formation by microtiter plate reader assay; settings: for MIC: Pseudomonas aeruginosa, PA1054
How it was run: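 Biofilms of cystic fibrosis P. aeruginosa isolates were grown and tested by a previously described method. The endpoint was the biofilm inhibitory concentration, the drug level that prevents biofilm cell growth, compared against planktonic broth-microdilution MICs.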

Pseudomonas aeruginosa [4] = assay: Antibacterial activity against Pseudomonas aeruginosa PA5063 by broth dilution method; how it was run: as §1
Pseudomonas aeruginosa [5] = assay: Antibacterial activity against Pseudomonas aeruginosa ATCC 27853 assessed as inhibition of biofilm formation by microtiter plate reader assay
Pseudomonas aeruginosa [6] = assay: Antibacterial activity against Pseudomonas aeruginosa PA1036 by broth dilution method; how it was run: as §1
Pseudomonas aeruginosa [7] = assay: Antibacterial activity against Pseudomonas aeruginosa PA876 by broth dilution method; how it was run: as §1
Pseudomonas aeruginosa [8] = assay: Antibacterial activity against Pseudomonas aeruginosa PA861 by broth dilution method; how it was run: as §1
Pseudomonas aeruginosa [9] = assay: Antibacterial activity against Pseudomonas aeruginosa PA1054 assessed as time required for reduction of bacterial load to 3 log CFU/ml at 0.2 mg/ml up to 48 hrs by time-kill assay
How it was run: (§2)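 Overnight cultures were diluted and grown at 37°C to OD600 ≈0.3, then set at 5 × 10^5–1 × 10^6 CFU/ml in 10 ml CAMHB. Drug was added at 0.2, 0.6 or 2.0 mg/ml, and cultures were shaken at 37°C. Samples taken at 0, 0.5, 1, 2, 4, 8 and 24 h were washed twice in CAMHB, diluted in saline and plated on Mueller-Hinton agar. Plates were incubated up to 48 h before colony counting.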

Pseudomonas aeruginosa [10] = assay: Antibacterial activity against Pseudomonas aeruginosa PA1042 assessed as time required for reduction of bacterial load to 3 log CFU/ml at 0.2 mg/ml up to 48 hrs by time-kill assay; how it was run: as §2
Pseudomonas aeruginosa [11] = assay: Antibacterial activity against Pseudomonas aeruginosa PA5043 assessed as time required for reduction of bacterial load to 3 log CFU/ml at 0.2 mg/ml up to 48 hrs by time-kill assay; how it was run: as §2
Pseudomonas aeruginosa [12] = assay: Antibacterial activity against Pseudomonas aeruginosa PA881 assessed as time required for reduction of bacterial load to 3 log CFU/ml at 0.2 mg/ml up to 48 hrs by time-kill assay; how it was run: as §2
Pseudomonas aeruginosa [13] = assay: Antibacterial activity against Pseudomonas aeruginosa PA861 assessed as time required for reduction of bacterial load to 3 log CFU/ml at 0.2 mg/ml up to 48 hrs by time-kill assay; how it was run: as §2
Pseudomonas aeruginosa [14] = assay: Antibacterial activity against Pseudomonas aeruginosa PA5020 assessed as time required for reduction of bacterial load to 3 log CFU/ml at 0.2 mg/ml up to 48 hrs by time-kill assay; how it was run: as §2
Pseudomonas aeruginosa [15] = assay: Antibacterial activity against Pseudomonas aeruginosa PA1022 assessed as time required for reduction of bacterial load to 3 log CFU/ml at 0.6 mg/ml up to 48 hrs by time-kill assay; how it was run: as §2
Pseudomonas aeruginosa [16] = assay: Antibacterial activity against Pseudomonas aeruginosa PA1042 assessed as time required for reduction of bacterial load to 3 log CFU/ml at 0.6 mg/ml up to 48 hrs by time-kill assay; how it was run: as §2
Pseudomonas aeruginosa [17] = assay: Antibacterial activity against Pseudomonas aeruginosa PA881 assessed as time required for reduction of bacterial load to 3 log CFU/ml at 0.6 mg/ml up to 48 hrs by time-kill assay; how it was run: as §2
Pseudomonas aeruginosa [18] = assay: Antibacterial activity against Pseudomonas aeruginosa PA1022 assessed as time required for reduction of bacterial load to 3 log CFU/ml at 2 mg/ml up to 48 hrs by time-kill assay; how it was run: as §2
Pseudomonas aeruginosa [19] = assay: Antibacterial activity against Pseudomonas aeruginosa PA5043 assessed as time required for reduction of bacterial load to 3 log CFU/ml at 2 mg/ml up to 48 hrs by time-kill assay; how it was run: as §2
Pseudomonas aeruginosa [20] = assay: Antibacterial activity against Pseudomonas aeruginosa PA880 assessed as time required for reduction of bacterial load to 3 log CFU/ml at 2 mg/ml up to 48 hrs by time-kill assay; how it was run: as §2
Pseudomonas aeruginosa [21] = assay: Antibacterial activity against Pseudomonas aeruginosa PA881 assessed as time required for reduction of bacterial load to 3 log CFU/ml at 2 mg/ml up to 48 hrs by time-kill assay; how it was run: as §2
Pseudomonas aeruginosa [22] = assay: Antibacterial activity against Pseudomonas aeruginosa PA1036 assessed as time required for reduction of bacterial load to 3 log CFU/ml at 2 mg/ml up to 48 hrs by time-kill assay; how it was run: as §2
Pseudomonas aeruginosa [23] = assay: Antibacterial activity against Pseudomonas aeruginosa PA876 assessed as time required for reduction of bacterial load to 3 log CFU/ml at 2 mg/ml up to 48 hrs by time-kill assay; how it was run: as §2
Pseudomonas aeruginosa [24] = assay: Antibacterial activity against Pseudomonas aeruginosa PA5020 assessed as time required for reduction of bacterial load to 3 log CFU/ml at 2 mg/ml up to 48 hrs by time-kill assay; how it was run: as §2
Pseudomonas aeruginosa [25] = assay: Antibacterial activity against Pseudomonas aeruginosa PA1042 by broth dilution method; how it was run: as §1
Pseudomonas aeruginosa [26] = assay: Antibacterial activity against Pseudomonas aeruginosa ATCC 27853 by broth dilution method; how it was run: as §1
Pseudomonas aeruginosa [27] = assay: Antibacterial activity against Pseudomonas aeruginosa PA5043 by broth dilution method; how it was run: as §1
Pseudomonas aeruginosa [28] = assay: Antibacterial activity against Pseudomonas aeruginosa PA1022 by broth dilution method
Pseudomonas aeruginosa [29] = assay: Antibacterial activity against Pseudomonas aeruginosa PA880 by broth dilution method; how it was run: as §1
Pseudomonas aeruginosa [30] = assay: Antibacterial activity against Pseudomonas aeruginosa PAM1032 overexpressing multidrug efflux pump MexAB-OprM by broth dilution method

| SMILES | MIC50 (Staphylococcus aureus [1]) [µg/mL] | MIC90 (Staphylococcus aureus [1]) [µg/mL] | MIC50 (Staphylococcus aureus [2]) [µg/mL] | MIC90 (Staphylococcus aureus [2]) [µg/mL] | BBC (Pseudomonas aeruginosa [3]) [µg/mL] | MIC (Pseudomonas aeruginosa [4]) [µg/mL] | BBC (Pseudomonas aeruginosa [5]) [µg/mL] | MIC (Pseudomonas aeruginosa [6]) [µg/mL] | MIC90 (Pseudomonas aeruginosa [7]) [µg/mL] | MIC (Pseudomonas aeruginosa [8]) [µg/mL] | Time (Pseudomonas aeruginosa [9]) | Time (Pseudomonas aeruginosa [10]) | Time (Pseudomonas aeruginosa [11]) | Time (Pseudomonas aeruginosa [12]) | Time (Pseudomonas aeruginosa [13]) | Time (Pseudomonas aeruginosa [14]) [h] | Time (Pseudomonas aeruginosa [15]) | Time (Pseudomonas aeruginosa [16]) | Time (Pseudomonas aeruginosa [17]) | Time (Pseudomonas aeruginosa [18]) | also measured |
| --- | --- | --- | --- | --- | --- | --- | --- | --- | --- | --- | --- | --- | --- | --- | --- | --- | --- | --- | --- | --- | --- |
| C[C@H]1COc2c(N3CCN(C)CC3)c(F)cc3c(=O)c(C(=O)O)cn1c23.C[C@H]1COc2c(N3CCN(C)CC3)c(F)cc3c(=O)c(C(=O)O)cn1c23.O [LEVOFLOXACIN] | 4 | 32 | 0.125 | 0.25 | 1 | 0.5 | 2 | 8 | 8 | 32 | <=0.5 hr | <=0.5 hr | <=0.5 hr | <=0.5 hr | <=0.5 hr | 4 | <=0.5 hr | <=0.5 hr | <=0.5 hr | <=0.5 hr | MIC50 (Burkholderia cepacia): 4 µg/mL; MIC90 (Burkholderia cepacia): 32 µg/mL; Time (Pseudomonas aeruginosa [19]): <=0.5 hr; Time (Pseudomonas aeruginosa [20]): <=0.5 hr; Time (Pseudomonas aeruginosa [21]): <=0.5 hr; Time (Pseudomonas aeruginosa [22]): <=0.5 hr; Time (Pseudomonas aeruginosa [23]): <=0.5 hr; Time (Pseudomonas aeruginosa [24]): 2 h |
| C[C@H]1[C@H](NC(=O)/C(=N\OC(C)(C)C(=O)O)c2csc(N)n2)C(=O)N1S(=O)(=O)O [AZTREONAM] | > 512 | > 512 | > 128 | > 128 | >64 | 8 (≈ 18.4 µM) | >256 | 32 (≈ 73.5 µM) | > 128 | 128 (≈ 294 µM) | 24 h | 8 h | 8 h | 8 h | >24 h | >24 | >24 h | 4 h | 8 h | 24 h | MIC (Pseudomonas aeruginosa [3]): 4 µg/mL (≈ 9.19 µM); MIC (Pseudomonas aeruginosa [25]): 0.5 µg/mL (≈ 1.15 µM); MIC (Pseudomonas aeruginosa [26]): 4 µg/mL (≈ 9.19 µM); MIC (Pseudomonas aeruginosa [27]): 1 µg/mL (≈ 2.3 µM); MIC (Pseudomonas aeruginosa [28]): 16 µg/mL (≈ 36.7 µM); MIC (Pseudomonas aeruginosa [29]): 0.5 µg/mL (≈ 1.15 µM); Time (Pseudomonas aeruginosa [19]): 2 h; Time (Pseudomonas aeruginosa [20]): 4 h; Time (Pseudomonas aeruginosa [21]): 8 h; Time (Pseudomonas aeruginosa [22]): 24 h; Time (Pseudomonas aeruginosa [23]): >24 h; Time (Pseudomonas aeruginosa [24]): 24 h |
| NC[C@H]1O[C@H](O[C@H]2[C@H](O)[C@@H](O[C@H]3O[C@H](CO)[C@@H](O)[C@H](N)[C@H]3O)[C@H](N)C[C@@H]2N)[C@H](N)C[C@@H]1O [TOBRAMYCIN] | 128 (≈ 274 µM) | > 128 | 0.125 (≈ 0.267 µM) | 32 (≈ 68.4 µM) | 1 | 0.25 (≈ 0.535 µM) | 1 | 1 (≈ 2.14 µM) | 32 (≈ 68.4 µM) | 16 (≈ 34.2 µM) | <=0.5 hr | 1 h | 2 h | <=0.5 hr | 8 h | 4 | 4 h | 1 h | <=0.5 hr | 4 h | MIC50 (Burkholderia cepacia): > 32 µg/mL; MIC90 (Burkholderia cepacia): > 32 µg/mL; MIC (Pseudomonas aeruginosa [3]): 1 µg/mL (≈ 2.14 µM); MIC (Pseudomonas aeruginosa [25]): 0.5 µg/mL (≈ 1.07 µM); MIC (Pseudomonas aeruginosa [26]): 0.25 µg/mL (≈ 0.535 µM); MIC (Pseudomonas aeruginosa [27]): 8 µg/mL (≈ 17.1 µM); MIC (Pseudomonas aeruginosa [28]): > 32 µg/mL; MIC (Pseudomonas aeruginosa [29]): 1 µg/mL (≈ 2.14 µM); Time (Pseudomonas aeruginosa [19]): 1 h; Time (Pseudomonas aeruginosa [20]): <=0.5 hr; Time (Pseudomonas aeruginosa [21]): <=0.5 hr; Time (Pseudomonas aeruginosa [22]): <=0.5 hr; Time (Pseudomonas aeruginosa [23]): 4 h; Time (Pseudomonas aeruginosa [24]): 2 h; MIC (Pseudomonas aeruginosa [30]): 0.25 µg/mL (≈ 0.535 µM) |
